How the values were obtained:
[1] = test system: Pseudomonas aeruginosa; test: Antibacterial activity against MDR clinical isolate Pseudomonas aeruginosa PA259 assessed as reduction in bacterial growth after 18 hrs in presence of cefiderocol by microbroth dilution method; assay type: functional
Outline: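 Checkerboard in MHB. Cefiderocol was 2-fold serially diluted along one axis and the adjuvant along the other. Inoculum was prepared from 0.5 McFarland saline suspensions diluted 1:50 in MHB, giving about 5 × 10^5 CFU/mL final. Plates ran 18 h at 37 °C, with turbidity confirmed at 590 nm. FIC = combination MIC ÷ MIC alone for each agent, and FIC index = sum of both. Interpretation: ≤0.5 synergy, >0.5–4 additive, >4 antagonism.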

[2] = test system: Enterobacter cloacae; test: Antibacterial activity against Enterobacter cloacae 117029 assessed as reduction in bacterial growth after 18 hrs by microbroth dilution method; assay type: functional
Outline: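 CLSI microbroth dilution in MHB. Overnight cultures were adjusted to 0.5 McFarland in saline, diluted 1:50, and inoculated at about 5 × 10^5 CFU/mL. Agents were 2-fold serially diluted and incubated 18 h at 37 °C. MIC is the lowest concentration without visible turbidity, confirmed by absorbance at 590 nm. Medium with and without cells served as controls.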

NC[C@H]1O[C@H](O[C@H]2[C@H](OCCCCc3cn(-c4ccc(NC(=O)c5cc(Cl)ccc5O)cc4)nn3)[C@@H](O[C@H]3O[C@H](CO)[C@@H](O)[C@H](N)[C@H]3O)[C@H](N)C[C@@H]2N)[C@H](N)C[C@@H]1O
MIC [1]: 4 µg/mL | MIC [2]: > 128 µg/mL

From ChEMBL document CHEMBL5136969, “A niclosamide-tobramycin hybrid adjuvant potentiates cefiderocol against P. aeruginosa” (2021)
